Measured values from publication PMC9078890 (RSC Advances, 2018).
Read-outs that look alike come from different tables or passages of the source.

Key:
PYK2 [1] = biological target: T1, PYK2 (Homo sapiens, UniProt Q14289); experiment: Kinase selectivity profiling, HTRF kinEASE-TK; format: biochemical
Outline: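 HTRF KinEASE-TK format; enzyme level, reaction time and ATP level were optimised beforehand. Test compound in kinase buffer, at half-log serial dilutions from 100 µM top (final), was mixed with TK substrate-biotin and kinase. ATP was added to start the reaction, which ran at room temperature. Eu3+-cryptate TK antibody and streptavidin-XL665 (0.125 μM final) were added; TR-FRET was read after 1 h. Triplicates; IC50 from sigmoid dose-response fit.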

PYK2 [2] = biological target: T1, PYK2; settings: read-out: Reported IC50 PYK2; cited from earlier work
[3] = biological target: Truncated human FAK(PTK2) (Homo sapiens, UniProt Q05397); experiment: In vitro FAK inhibition, HTRF kinEASE-TK kinase assay; format: biochemical
Sequence of Truncated human FAK(PTK2) (Q05397 376-1052): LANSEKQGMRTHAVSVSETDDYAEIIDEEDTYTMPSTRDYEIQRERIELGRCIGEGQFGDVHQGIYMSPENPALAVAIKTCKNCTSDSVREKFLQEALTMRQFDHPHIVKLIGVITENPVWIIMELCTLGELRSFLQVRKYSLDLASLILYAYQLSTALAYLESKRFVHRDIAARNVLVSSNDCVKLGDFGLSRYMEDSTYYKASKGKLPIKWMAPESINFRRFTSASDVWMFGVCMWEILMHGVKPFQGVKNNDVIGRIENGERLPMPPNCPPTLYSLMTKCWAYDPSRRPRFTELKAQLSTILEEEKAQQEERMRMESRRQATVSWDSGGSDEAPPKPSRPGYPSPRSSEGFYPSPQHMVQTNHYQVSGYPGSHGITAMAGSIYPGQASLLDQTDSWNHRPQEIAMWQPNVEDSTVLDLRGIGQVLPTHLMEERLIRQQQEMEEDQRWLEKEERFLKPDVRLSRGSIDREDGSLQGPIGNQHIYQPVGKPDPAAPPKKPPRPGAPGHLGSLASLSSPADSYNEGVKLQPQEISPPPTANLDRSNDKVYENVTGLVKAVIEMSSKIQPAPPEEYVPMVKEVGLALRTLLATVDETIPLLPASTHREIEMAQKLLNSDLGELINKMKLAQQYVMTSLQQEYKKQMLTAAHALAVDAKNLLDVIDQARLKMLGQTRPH

IGF-1R = IGF-1R (Homo sapiens, UniProt P08069); experiment: Kinase selectivity profiling, HTRF kinEASE-TK; format: biochemical; settings: relative to FAK
Sequence of IGF-1R (P08069 31-1367, species assumed): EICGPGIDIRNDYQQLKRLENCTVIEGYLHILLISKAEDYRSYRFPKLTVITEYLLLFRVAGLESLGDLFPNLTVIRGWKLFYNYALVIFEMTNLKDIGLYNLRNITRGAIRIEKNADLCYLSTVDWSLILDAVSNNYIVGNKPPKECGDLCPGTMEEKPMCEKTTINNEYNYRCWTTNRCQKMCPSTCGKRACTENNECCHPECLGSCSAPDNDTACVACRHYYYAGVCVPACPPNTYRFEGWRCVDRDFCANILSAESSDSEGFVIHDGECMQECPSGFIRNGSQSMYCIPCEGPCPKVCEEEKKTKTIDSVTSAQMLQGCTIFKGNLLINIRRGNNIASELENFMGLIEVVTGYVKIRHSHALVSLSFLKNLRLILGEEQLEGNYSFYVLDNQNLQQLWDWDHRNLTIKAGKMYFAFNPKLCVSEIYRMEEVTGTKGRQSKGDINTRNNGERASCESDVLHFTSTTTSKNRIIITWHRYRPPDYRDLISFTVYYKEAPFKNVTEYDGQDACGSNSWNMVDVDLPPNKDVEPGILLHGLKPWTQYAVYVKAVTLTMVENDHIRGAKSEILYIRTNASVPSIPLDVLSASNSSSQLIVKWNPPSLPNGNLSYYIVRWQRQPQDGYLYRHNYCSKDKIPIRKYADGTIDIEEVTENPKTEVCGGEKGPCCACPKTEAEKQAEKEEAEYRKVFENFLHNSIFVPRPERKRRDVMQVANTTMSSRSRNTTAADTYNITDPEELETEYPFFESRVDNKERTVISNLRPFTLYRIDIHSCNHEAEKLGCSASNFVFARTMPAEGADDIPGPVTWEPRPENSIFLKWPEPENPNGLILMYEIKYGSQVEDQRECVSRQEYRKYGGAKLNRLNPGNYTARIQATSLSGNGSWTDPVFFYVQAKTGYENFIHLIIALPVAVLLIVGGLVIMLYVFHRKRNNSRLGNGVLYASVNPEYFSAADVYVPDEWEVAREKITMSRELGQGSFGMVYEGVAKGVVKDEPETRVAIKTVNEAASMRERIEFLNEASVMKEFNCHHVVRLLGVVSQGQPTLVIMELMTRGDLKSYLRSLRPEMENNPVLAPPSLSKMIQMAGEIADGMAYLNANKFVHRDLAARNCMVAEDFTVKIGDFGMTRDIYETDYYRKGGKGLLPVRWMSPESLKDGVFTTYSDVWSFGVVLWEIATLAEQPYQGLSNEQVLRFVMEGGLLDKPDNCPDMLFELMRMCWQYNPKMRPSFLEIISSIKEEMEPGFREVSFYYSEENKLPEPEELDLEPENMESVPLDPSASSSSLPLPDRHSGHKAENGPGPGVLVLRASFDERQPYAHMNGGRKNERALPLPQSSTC

EGFR = EGFR (Homo sapiens, UniProt P00533); experiment: biochemical; format: biochemical
Sequence of EGFR (P00533 25-1210, species assumed): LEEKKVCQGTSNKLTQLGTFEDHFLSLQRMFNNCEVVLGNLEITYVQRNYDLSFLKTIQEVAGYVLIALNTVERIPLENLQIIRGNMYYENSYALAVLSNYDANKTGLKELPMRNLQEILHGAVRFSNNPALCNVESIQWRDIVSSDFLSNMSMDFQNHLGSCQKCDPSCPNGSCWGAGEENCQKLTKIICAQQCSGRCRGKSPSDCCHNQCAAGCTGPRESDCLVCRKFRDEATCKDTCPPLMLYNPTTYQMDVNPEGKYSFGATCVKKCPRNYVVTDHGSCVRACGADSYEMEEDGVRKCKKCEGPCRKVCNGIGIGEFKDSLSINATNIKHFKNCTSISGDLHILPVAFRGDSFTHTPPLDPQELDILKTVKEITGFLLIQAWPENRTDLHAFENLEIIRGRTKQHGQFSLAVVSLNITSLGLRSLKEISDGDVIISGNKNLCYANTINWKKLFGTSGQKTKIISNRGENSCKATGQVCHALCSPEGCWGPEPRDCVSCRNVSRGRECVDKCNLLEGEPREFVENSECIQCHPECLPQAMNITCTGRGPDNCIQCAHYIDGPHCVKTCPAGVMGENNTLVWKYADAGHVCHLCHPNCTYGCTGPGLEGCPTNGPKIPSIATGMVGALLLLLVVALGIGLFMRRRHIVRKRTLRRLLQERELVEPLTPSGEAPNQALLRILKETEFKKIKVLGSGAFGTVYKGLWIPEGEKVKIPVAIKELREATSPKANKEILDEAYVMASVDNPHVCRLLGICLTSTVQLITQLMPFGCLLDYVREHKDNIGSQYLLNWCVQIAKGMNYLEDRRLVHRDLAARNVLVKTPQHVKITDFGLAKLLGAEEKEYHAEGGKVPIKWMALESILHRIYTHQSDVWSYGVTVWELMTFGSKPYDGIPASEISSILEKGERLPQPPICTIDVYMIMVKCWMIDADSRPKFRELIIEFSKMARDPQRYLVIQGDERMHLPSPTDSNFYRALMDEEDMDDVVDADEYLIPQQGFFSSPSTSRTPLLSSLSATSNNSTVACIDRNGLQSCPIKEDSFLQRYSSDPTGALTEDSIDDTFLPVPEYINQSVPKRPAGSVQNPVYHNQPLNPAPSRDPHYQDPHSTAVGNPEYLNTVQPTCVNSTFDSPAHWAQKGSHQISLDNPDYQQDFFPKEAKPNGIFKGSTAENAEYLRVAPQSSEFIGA

PDGFRβ = PDGFRβ (Homo sapiens, UniProt P09619); experiment: Kinase selectivity profiling, HTRF kinEASE-TK; format: biochemical; settings: relative to FAK

T1 sequence (Q14289 whole entry, species assumed): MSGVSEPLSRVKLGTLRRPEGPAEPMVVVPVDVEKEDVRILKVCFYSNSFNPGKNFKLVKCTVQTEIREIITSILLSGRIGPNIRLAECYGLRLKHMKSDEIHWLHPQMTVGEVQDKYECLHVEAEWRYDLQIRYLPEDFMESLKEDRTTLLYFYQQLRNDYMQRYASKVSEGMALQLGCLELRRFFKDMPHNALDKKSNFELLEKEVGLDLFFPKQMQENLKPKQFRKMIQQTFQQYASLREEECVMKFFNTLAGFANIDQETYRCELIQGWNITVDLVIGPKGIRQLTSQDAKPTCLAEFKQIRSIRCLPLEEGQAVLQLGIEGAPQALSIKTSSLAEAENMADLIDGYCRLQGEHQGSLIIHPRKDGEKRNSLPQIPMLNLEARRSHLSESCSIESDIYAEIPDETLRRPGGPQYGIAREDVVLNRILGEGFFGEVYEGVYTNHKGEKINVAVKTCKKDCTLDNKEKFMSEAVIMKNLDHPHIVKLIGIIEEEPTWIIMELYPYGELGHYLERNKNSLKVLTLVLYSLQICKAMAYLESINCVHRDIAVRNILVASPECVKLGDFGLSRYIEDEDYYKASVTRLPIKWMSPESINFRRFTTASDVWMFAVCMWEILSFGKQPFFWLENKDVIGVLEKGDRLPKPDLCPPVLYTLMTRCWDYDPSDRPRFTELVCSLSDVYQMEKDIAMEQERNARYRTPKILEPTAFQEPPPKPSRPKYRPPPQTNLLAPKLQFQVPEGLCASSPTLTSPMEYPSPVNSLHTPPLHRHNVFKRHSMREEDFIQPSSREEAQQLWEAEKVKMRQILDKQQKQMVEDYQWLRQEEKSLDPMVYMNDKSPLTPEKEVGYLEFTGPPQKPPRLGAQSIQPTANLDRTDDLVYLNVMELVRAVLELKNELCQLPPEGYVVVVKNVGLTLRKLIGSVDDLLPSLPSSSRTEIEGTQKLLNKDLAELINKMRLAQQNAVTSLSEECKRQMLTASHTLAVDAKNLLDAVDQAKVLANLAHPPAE

Row | IC50 (PYK2 [1]; read-out: IC50 ± SD PYK2, mean of three determinations) | IC50 [3] | IC50 (PYK2 [1]) | selectivity against PYK2 (PYK2 [1]; relative to FAK) | selectivity against IGF-1R (IGF-1R) | IC50 (EGFR) | selectivity against EGFR (EGFR; relative to FAK) | selectivity against PDGFRβ (PDGFRβ) | Compound | IC50 (PYK2 [2])
1 | 5.7 ± 1.4 nM | – | – | – | – | – | – | – | CNC(=O)c1ccccc1Nc1nc(Nc2ccc(N3CCOCC3)cc2OC)ncc1Cl [NVP-TAE226, reference compound] | 3.5 ± 2.1 nM
2 | – | 1110 ± 60.9 nM | – | – | – | – | – | – | COc1ccc(Nc2nc(Nc3ccc(OCCOCCOCCF)cc3)ncc2Br)cc1 [[^19F]3, 5-Bromo-N^2-(4-(2-(2-(2-fluoroethoxy)ethoxy)ethoxy)phenyl)-N^4-(4-methoxyphenyl)pyrimidine-2,4-diamine] | –
3 | – | 57.1 ± 8.3 nM | 3560 ± 626 nM | 62.4 folds | more than 200 folds | 4.31 ± 0.562 µM | 75.5 folds | more than 200 folds | COc1ccc(Nc2nc(Nc3ccc(OCCOCCF)cc3)ncc2Br)cc1 [[^19F]2, 5-Bromo-N^2-(4-(2-(2-fluoroethoxy)ethoxy)phenyl)-N^4-(4-methoxyphenyl)pyrimidine-2,4-diamine] | –
